# CSN deneddyl inh: inhibitors of human CSN-mediated cullin deneddylation; Q92905; Purified CSN, SCF-Nedd8-OG deneddylation, fluorescence polarization; inhibition, % at 12.5 µM; actives 0.38% (n = 360,000); AID 651999;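 active = pattern-corrected inhibition above about 35%, with an unprinted fluorescence ratio check between 0.5 and 1.5, limit read from the data, passing the limit was not always enough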;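 note: 0% = enzyme with substrate and 100% = substrate without enzyme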
#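 Assay system: HEK293T-derived human Csn5 enzyme; quantity: 0.24 nM enzyme; medium: Tris/NaCl/DTT buffer, pH 7.5; also added: substrate SCFSkp2-Nedd8OG, 10 nM; doses: 12.5 µM compound; schedule: 90 min reaction at room temperature; signal: FP; read-out: % inhibition of substrate cleavage by Csn5; benchmarks: substrate-only high control, full reaction low control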
# STEP block: inhibitors of human striatal-enriched phosphatase STEP | AID 588621 | recombinant STEP, OMFP fluorogenic substrate, fluorescence | actives 0.25% (n = 360,000) | inhibition, % at 20 µM;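 active = inhibition at 20 µM, scaled per plate between control wells, above about 37%, limit read from the data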;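 note: 0% = DMSO with enzyme and substrate and 100% = substrate only without enzyme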
# Target sequence (P54829 whole entry, looked up): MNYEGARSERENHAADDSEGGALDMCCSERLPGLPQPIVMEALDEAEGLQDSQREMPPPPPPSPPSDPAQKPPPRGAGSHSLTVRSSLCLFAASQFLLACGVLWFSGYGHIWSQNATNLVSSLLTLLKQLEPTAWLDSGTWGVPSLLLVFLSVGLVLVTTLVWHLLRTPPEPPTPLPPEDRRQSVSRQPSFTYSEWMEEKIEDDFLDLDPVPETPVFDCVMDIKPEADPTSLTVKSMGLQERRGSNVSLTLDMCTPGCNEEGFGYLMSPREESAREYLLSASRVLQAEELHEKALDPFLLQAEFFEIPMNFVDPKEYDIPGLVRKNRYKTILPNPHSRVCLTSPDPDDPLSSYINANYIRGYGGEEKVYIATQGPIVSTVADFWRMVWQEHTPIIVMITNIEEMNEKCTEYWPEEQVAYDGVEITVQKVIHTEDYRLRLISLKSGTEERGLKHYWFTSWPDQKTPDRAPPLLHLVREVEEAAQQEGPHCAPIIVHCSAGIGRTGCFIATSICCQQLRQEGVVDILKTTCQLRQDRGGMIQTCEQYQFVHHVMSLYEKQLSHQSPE
#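 Assay system: isolated STEP enzyme. Buffer or medium: pH 6.0 Bis-Tris with DTT and Tween 20. Also added: fluorogenic phosphatase substrate OMFP at 25 µM final. Dosing: 20 µM, 1% DMSO. Timing: 20 min reaction, room temperature, in the dark. Measured by: fluorescence intensity, excitation 480 nm, emission 540 nm. Evaluation: normalized % inhibition.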
# LMPTP inh: LMPTP (human) inhibition; actives 0.22% (n = 360,000); inhibition, % at 20 µM; recombinant LMPTP-A, OMFP fluorogenic substrate, fluorescence intensity; P24666; AID 651560;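 active = compounds that cut the enzyme signal by at least half of the control window in the single-dose screen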;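 note: plate controls were DMSO wells with enzyme plus substrate for no effect and substrate without enzyme for full effect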
#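 test system = LMPTP-A | amount = 0.625 nM LMPTP-A final | reagent = fluorogenic phosphatase substrate OMFP at 400 µM final | incubation = 50 min at room temperature | benchmarks = no-enzyme low control, uninhibited high control | medium = Bis-Tris pH 6.0, DTT, detergent | signal = fluorescence intensity of OMFP turnover product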
# SUMO1-SIM PPI: SUMO1-SIM interaction modulation | SUMO1 binding to a labelled peptide, TR-FRET, 1 h | inhibition, % at 20 µM | actives 0.33% (n = 360,000); in the data active = inhibition above about 37%
# Scp1 inh: inhibitors of human Scp-1 phosphatase; inhibition, % at 20 µM; Recombinant Scp1, phosphopeptide, malachite green phosphate absorbance; Q9GZU7; actives 0.88% (n = 340,000);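 active = inhibition above about 50% at 20 µM, limit read from the data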;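 note: plate controls were DMSO wells with enzyme for no effect and wells lacking enzyme for full effect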
#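 Material – SCP-1 phosphatase catalytic domain, residues 76-261 · Buffer or medium – Acidic Tris acetate buffer with magnesium and detergent · Also added – Phospho 17-mer peptide substrate · Compound – single 20 µM dose, 1% DMSO · Times – 45 min room-temperature reaction, 5 min colour, 30 min stabiliser · Technique – Phosphate-binding colour reagent, absorbance read at 630 nm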
# DNMT1 block: DNMT1 (human) enzyme inhibition; AID 588458; actives 0.83% (n = 360,000); inhibition (reported as % activation of signal), % at 10 µM; P26358; DNMT1 molecular beacon, Hinp1I cleavage, fluorescence; in the data active = inhibition above about 50%
# An asterisk follows results filed as active; nt = no result given; + = active, no number. Sampled rows, rich in hits. Any-hit rate of the full collection: about 1.9%.
SMILES,CSN deneddyl inh,STEP block,LMPTP inh,SUMO1-SIM PPI,Scp1 inh,DNMT1 block
C/C(=N\NC(=O)c1nnn(-c2nonc2N)c1CN(C)c1ccccc1)c1cccc(O)c1,0,-2,1,1,-1,-4
O=C(CN1C(=O)C(c2ccc(F)cc2)=NC12CCCC2)Nc1ccc(F)cc1,-4,-3,-1,5,-1,2
N#Cc1c(Cl)nc(N/N=C/c2ccccc2)c(Cl)c1Cl,-4,-3,-1,-1,-7,1
CC(=O)Nc1ccc(NC(=O)C(C)OC(=O)CSc2ccc(Br)cc2C)cc1 (stereo not drawn),4,0,2,3,-8,-5
O=c1cc(Cl)[nH]c(=O)n1CCNc1ncc(C(F)(F)F)cc1Cl,37*,-1,-1,3,-5,-4
COc1ccc(NC(=O)c2cc(C)nc3ccccc23)cc1S(=O)(=O)N1CCOCC1,2,2,0,-1,11,1
CCC[n+]1c(C)sc2c3c(ccc21)CCCC3,2,2,5,3,98*,33
Nc1c(C(=O)O)ccc2c1C(=O)c1ccccc1C2=O,6,8,9,10,0,-1
Cc1cc(C)c(S(=O)(=O)/N=C2\C=C(Nc3ccc(C(=O)O)cc3)C(=O)c3ccccc32)c(C)c1,16,6,6,58*,36,36
CCc1sc(C(=O)N2CCN(C(=O)c3ccccc3)CC2)cc1C,-2,-1,0,0,-5,8
O=C(CN1CCN(C(=O)c2ccco2)CC1)Nc1cc(S(=O)(=O)N2CCCC2)ccc1Cl,0,-2,0,4,nt,-4
C=CCn1c(SCC(=O)c2ccc(O)c(O)c2)nnc1-c1cccnc1,25,7,24,13,72*,11
CCOc1ccc(C(=O)Nc2cc(NC(=O)c3ccc(OCC)c(Cl)c3)cc(C(=O)O)c2)cc1Cl,49*,-4,2,32,27,-18
Cc1oc2c(C)c3oc(=O)c(CCC(=O)O)c(C)c3cc2c1-c1ccccc1,7,2,4,38*,18,3
COc1ccccc1OCCSc1nc(C)c(Cc2ccccc2)c(=O)[nH]1,nt,nt,nt,nt,-7,nt
Cc1ccc(C)c(N2CCN(C(=O)Cn3c(=O)oc4cc(S(=O)(=O)N5CCCC5)ccc43)CC2)c1,0,0,1,2,1,-6
CNS(=O)(=O)c1cccc(C(=O)NCC(C)(C)N2CCCCC2)c1,6,0,-2,7,-5,1
CCN1CCCC1CNC(=O)c1ccc(Sc2ccc(F)cc2)c([N+](=O)[O-])c1 (stereo not drawn),-2,-3,-2,-33,-5,-1
CCCC(=O)N1CCN(c2ccc(NC(=O)c3cccs3)cc2)CC1,-2,5,0,1,-5,-1
COc1ccc(OC)c(-c2csc(NC(=O)Cn3[nH]c(=O)c4ccccc4c3=O)n2)c1,15,4,0,64*,-1,-6
CN(C)c1ccc(C(=N)Cc2ccc3ccccc3n2)cc1,44*,-2,1,-13,nt,-4
Cc1c2cnccc2c(C)c2c1oc1ccccc12,1,5,11,28,2,26
O=C(Cc1cccs1)OCC(=O)c1ccco1,25,11,3,5,70*,65*
CCCCn1c(NC(=O)c2ccco2)c(S(=O)(=O)c2ccc(C)cc2)c2nc3ccccc3nc21,54*,-2,6,42*,-3,35
Cc1csc2nc(O)c(C(=O)NCc3ccc4c(c3)OCO4)c(=O)n12,-3,1,53*,7,-5,0
COc1cc2c(cc1OC)CN(c1nc(-c3cccnc3)nc3ccccc13)CC2,37*,4,13,6,-1,6
Oc1cc(Nc2ccncc2)cc2cccnc12,1,3,56*,-32,-14,-4
CS(=O)(=O)N(CC(=O)N1CCOCC1)c1cccc(Cl)c1,90*,5,-3,2,nt,-12
C=CCNC(=O)c1cccc2c1C(=O)c1ccc(N3CCCC3)cc1S2(=O)=O,36*,0,4,-62,-5,-1

# Source: PubChem
